In PMC6240402 (The Journal of allergy and clinical immunology, 2018):
“Also recorded” adds a separate entry of the source. Each block holds one molecule with its values, some of them ahead of it.

Legend:
[1] = molecular target: T1, CCR3 (human blood eosinophils) (Homo sapiens, UniProt P51677); test: CCR3 surface expression in human blood eosinophils, prolonged exposure; type: cell-based
T1 sequence (P51677 1-355): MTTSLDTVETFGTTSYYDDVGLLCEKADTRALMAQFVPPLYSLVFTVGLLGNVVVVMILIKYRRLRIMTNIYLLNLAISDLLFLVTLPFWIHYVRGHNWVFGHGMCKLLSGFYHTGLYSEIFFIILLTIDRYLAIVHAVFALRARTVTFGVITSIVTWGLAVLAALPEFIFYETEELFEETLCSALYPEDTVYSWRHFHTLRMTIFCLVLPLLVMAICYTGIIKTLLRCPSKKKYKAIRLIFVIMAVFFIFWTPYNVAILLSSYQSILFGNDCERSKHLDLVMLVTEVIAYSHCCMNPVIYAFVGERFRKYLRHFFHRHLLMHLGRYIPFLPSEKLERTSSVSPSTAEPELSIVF
Method in brief: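 Eosinophils came from blood of mild allergic asthmatic donors, separated on a Ficoll-Paque gradient and then negatively selected. Cells got vehicle or 1 μM inhibitor, with or without CCL11 (12 nM), for 24, 48 or 72 h, refreshed daily with medium plus inhibitor. After blocking with 10% heat-inactivated human AB serum, cells were stained with PE anti-CCR3 (clone 5E8) or isotype control and read by flow cytometry. Surface CCR3 is given as % of vehicle: mean ± SEM, n=3, triplicate.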

[2] = molecular target: T1, CCR3 (human blood eosinophils); test: Eotaxin-induced chemotaxis of blood eosinophils; type: cell-based; settings: CCL11 12 nM, CCL24 20 nM, CCL26 100 nM
Method in brief: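 Eosinophils were taken from the blood of mild allergic asthmatic subjects, separated over a Ficoll-Paque Plus gradient, then purified by negative selection with an eosinophil isolation kit. The test peptide was given at 0.001–10 μM, with 4 h chemotaxis toward CCL11 (12 nM), CCL24 (20 nM) or CCL26 (100 nM). IC50 and IC90 were derived from the dose-response inhibition curves.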

CCR3 [3] = molecular target: T2, CCR3 (Homo sapiens, UniProt P51677); test: 13C HSQC NMR binding to reductively methylated CCR3 positive membranes
T2 sequence (P51677 1-355): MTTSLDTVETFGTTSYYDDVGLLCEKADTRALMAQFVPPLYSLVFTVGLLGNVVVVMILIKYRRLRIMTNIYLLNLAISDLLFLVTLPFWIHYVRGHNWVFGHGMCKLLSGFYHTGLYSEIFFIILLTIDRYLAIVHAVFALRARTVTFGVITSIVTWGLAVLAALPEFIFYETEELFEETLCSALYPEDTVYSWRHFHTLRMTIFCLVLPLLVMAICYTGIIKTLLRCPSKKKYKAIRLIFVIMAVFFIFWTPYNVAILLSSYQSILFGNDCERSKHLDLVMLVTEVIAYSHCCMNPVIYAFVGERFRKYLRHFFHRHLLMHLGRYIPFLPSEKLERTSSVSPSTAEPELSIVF
Method in brief: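 13C HSQC spectra recorded on membranes carrying 13C-reductively methylated CCR3 (lysine di-13CH3 label), compared with CCR3-null membranes. Spectra were taken with or without 1 μM CCL11, in the presence or absence of 2 μM test peptide. Binding was judged from spectral comparisons between conditions.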

CCR3 [4] = molecular target: T2, CCR3; test: CCR3 surface expression/internalization in AML14.3D10-CCR3 cells; type: cell-based
Method in brief: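 CCR3-transfected, eosinophil-differentiated AML14.3D10 cells were exposed for 30 min to vehicle, test peptide (0.01–10 μM) or comparator antagonists (1 μM), each with or without CCL11 (12 nM). Longer exposures ran 24–72 h at 1 μM, with daily medium/inhibitor renewal. Cells were blocked with 10% heat-inactivated human AB serum, stained with PE anti-CCR3 (5E8) or isotype, and analysed by flow cytometry. Values are mean ± SEM, n=3, in triplicate.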

[5] = molecular target: T3, CCR3 (AML14.3D10-CCR3 cells) (Homo sapiens, UniProt P51677); test: Eotaxin-induced chemotaxis of AML14.3D10-CCR3 cells; type: cell-based; settings: CCL11 12 nM, CCL24 20 nM, CCL26 100 nM
T3 sequence (P51677 1-355): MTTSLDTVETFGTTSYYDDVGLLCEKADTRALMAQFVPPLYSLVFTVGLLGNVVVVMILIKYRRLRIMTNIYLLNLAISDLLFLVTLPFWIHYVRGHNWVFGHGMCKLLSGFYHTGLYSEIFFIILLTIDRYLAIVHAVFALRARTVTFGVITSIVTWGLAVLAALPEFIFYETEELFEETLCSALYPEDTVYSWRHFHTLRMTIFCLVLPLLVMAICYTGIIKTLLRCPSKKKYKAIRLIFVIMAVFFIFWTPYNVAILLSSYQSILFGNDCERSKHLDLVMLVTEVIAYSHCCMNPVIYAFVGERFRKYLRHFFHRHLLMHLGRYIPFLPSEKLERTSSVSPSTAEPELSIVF
Method in brief: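 Eosinophil-differentiated acute myeloid leukaemia line stably transfected to express CCR3. Cells exposed to the test peptide across 0.001–10 μM as a dose-response, then allowed to migrate for 4 h toward CCL11 (12 nM), CCL24 (20 nM) or CCL26 (100 nM). Read-out is inhibition of chemotaxis.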

sputum eosinophils / AHR = settings: clinical trial; cited from earlier work
CCR3 [6] = molecular target: T2, CCR3; settings: SB328437; cited from earlier work
Solubility observation = type: physicochemical; settings: authors' own experience; unsuitable for iv injection
[7] = test system: CCR3 (AML14.3D10-CCR3 cells); type: cell-based
Method in brief: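 AML14.3D10-CCR3 cells (an eosinophil-differentiated AML line stably expressing CCR3) were held 24, 48 or 72 h with vehicle or test compound at 1 μM. Medium was replaced daily with fresh complete medium containing compound. Cells were then challenged with CCL11 (12 nM). Each time point was compared with the 24 h point; mean ± SEM, n=3 experiments in triplicate.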

lung eosinophils = settings: subcutaneous 100 mg/kg, resuspended with Tween-80; cited from earlier work

- CCR3 surface expression, 24h, CCL11 alone ([1]; CCL11 12 nM alone, 24h, % of vehicle): ~ 68%
- CCR3 surface expression, 72h, CCL11 alone ([1]; CCL11 12 nM alone, 72h, % of vehicle): ~ 18%
- induction of chemotaxis, blood eosinophils [2]: undergo CCR3-mediated chemotaxis
- CCR3 internalized from cell surface (CCR3 [4]; AML14.3D10-CCR3, CCL11 30 min, flow cytometry): More than 50%
- induction of chemotaxis, AML14.3D10-CCR3 [5]: undergo CCR3-mediated chemotaxis
Molecule: CCL11: high affinity agonist chemokine of CCR3
- interference of CCL11 and R321 with each other's binding (CCR3 [3]; 1 μM CCL11 and 2 μM R321): neither CCL11 nor R321 interfere with each other’s binding to the receptor
- effect on CCR3 HSQC signals (CCR3 [3]; 1 μM CCL11 or 2 μM R321): specifically reduced the intensity of CCR3 signals

- induction of chemotaxis, blood eosinophils [2]: undergo CCR3-mediated chemotaxis
- induction of chemotaxis, AML14.3D10-CCR3 [5]: undergo CCR3-mediated chemotaxis
Molecule: CCL26: high affinity agonist chemokine of CCR3

Molecule: NC(=O)c1ccc(CNC(=O)NC[C@H]2CN(Cc3ccc(Cl)c(Cl)c3)CCO2)cc1 [GW766994]
- AHR (sputum eosinophils / AHR): significant inhibition of AHR
- sputum eosinophils (sputum eosinophils / AHR): trend towards inhibition of sputum eosinophils

Molecule: COC(=O)[C@H](Cc1ccc([N+](=O)[O-])cc1)NC(=O)c1cccc2ccccc12 [SB328437]
- CCR3 surface levels, prolonged exposure ([1]; 1 μM, up to 72h): failed to promote CCR3 cell surface accumulation; also recorded: no significant effect on receptor levels
- activity at CCR3 in eosinophils (CCR3 [6]): specific inhibitor of CCR3 in eosinophils
- solubility (Solubility observation): solubility issues
- drop in chemotaxis inhibition level over 72h ([7]; AML14.3D10-CCR3, 1 μM, CCL11 12 nM, 72h): 13.7%
- CCL11/CCR3-mediated chemotaxis inhibition relative to R321 and UCB35625 ([7]; equimolar concentrations, 1 μM): less effective inhibitor of CCL11/CCR3-mediated chemotaxis
- CCR3 internalization (discussion) (CCR3 [4]; effect more pronounced with longer treatment times): partially or completely block CCR3 internalization
- OVA-induced accumulation of eosinophils in lungs (lung eosinophils): successfully suppress OVA-induced accumulation of eosinophils in the lungs

- induction of chemotaxis, blood eosinophils [2]: undergo CCR3-mediated chemotaxis
- induction of chemotaxis, AML14.3D10-CCR3 [5]: undergo CCR3-mediated chemotaxis
B1: CCL24: high affinity agonist chemokine of CCR3 (protein, UniProt O00175 27-119, looked up)
C-C motif chemokine 24: VVIPSPCCMFFVSKRIPENRVVSYQLSSRSTCLKAGVIFTTKKGQQFCGDPKQEWVQRYMKNLDAKQKKASPRARAVAVKGPVQRYPGNQTTC
